Experimental data from article PMC2229406 (The Journal of General Physiology, 1998).
Where “and” joins values, the source holds several entries; their conditions need not be identical. Identical values can stand only once. Like-named read-outs stand apart in the source and are kept apart here.

Experiments:
[1] = test system: sheep cardiac ryanodine receptor (RyR) channel; format: biochemical
Procedure, shortened: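 CHAPS-solubilized RyR from sheep ventricular heavy SR (30/40% sucrose interface) was reconstituted into liposomes and fused into phosphatidylethanolamine/n-decane bilayers. Both chambers held 610 mM K+, 20 mM HEPES pH 7.4 and 10 μM contaminant Ca2+, with 100 μM EMD 41000 cis. Single channels only, at 21 ± 2°C. Ryanoid added cytosolically; steady-state runs ≥6 min at +40 mV. Pmod = modified/(modified+unmodified) time; single-site nonlinear regression; mean ± SEM.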

[2] = test system: sheep cardiac ryanodine receptor (RyR) channel; details: ref Tinker et al., 1996, cited from earlier work
[3] = +40 mV, 500 nM cytosolic, 20 min recording, single exponential fit

Compound: 21-amino-9α-hydroxy-ryanodine
- mean P o ± SEM in unmodified periods ([1]; 50 nM ryanoid, +40 mV, n = 5): 0.62 ± 0.15
- mean P o ± SEM in unmodified periods ([1]; 100 nM ryanoid, +40 mV, n = 5): 0.71 ± 0.16
- mean P o ± SEM in unmodified periods ([1]; 300 nM ryanoid, +40 mV, n = 5): 0.70 ± 0.16
- modification of channel function, luminal addition ([1]; 500 nM at the luminal face, +60 or −60 mV, n = 6): no modification of gating or conductance
- total valency / total voltage dependence (z on + z off) ([1]; 500 nM cytosolic): 1.98 and 2
- interaction with the channel at −60 mV ([1]; 500 nM cytosolic, −60 mV): no discernible modified-conductance events
- mean P o ± SEM in unmodified periods ([1]; 500 nM ryanoid, +40 mV, n = 5): 0.56 ± 0.16
- k on, intercept of regression line vs P o ([1]; 700 nM cytosolic, +40 mV): 0.02 ± 0.02 s⁻¹
- k on, slope vs P o ([1]; 700 nM cytosolic, +40 mV, range P o = 0–1): 0.97 ± 0.05 s⁻¹
- mean P o ± SEM in unmodified periods ([1]; 700 nM ryanoid, +40 mV, n = 4): 0.73 ± 0.15
- mean P o ± SEM in unmodified periods ([1]; 900 nM ryanoid, +40 mV, n = 4): 0.73 ± 0.15
- mean dwell time in the modified state (τmod) [1, 3]: 4.21 s
- mean dwell time in the unmodified state (τunmod) [1, 3]: 0.95 s
- K d from P mod vs concentration ([1]; +40 mV, 50-900 nM cytosolic, single-site binding scheme, nonlinear regression): 105 nM
- apparent rate constant for dissociation, mean value ([1]; +40 mV, independent of concentration): 0.24 ± 0.01 s⁻¹
- z, voltage dependence of occurrence of the modified state ([1]; Boltzmann fit of P mod vs holding potential, 500 nM cytosolic): 2.16
- Hill slope ([1]; P mod vs concentration, +40 mV): 0.99
- slope of ln(rate constant) vs ln(concentration) ([1]; association, +40 mV): 0.975
- modified conductance ([1]; cursors at center of noise, 610 mM K+, SEM, n = 14): 354 ± 6 pS
- mean fractional conductance ± SEM ([1]; holding potential 20 mV, n = 10): 0.438 ± 0.004
- mean fractional conductance ± SEM ([1]; holding potential 40 mV, n = 10): 0.440 ± 0.003
- mean fractional conductance ± SEM ([1]; holding potential 60 mV, n = 10): 0.462 ± 0.003
- mean P o ± SEM in unmodified periods ([1]; holding potential +20 mV, 500 nM ryanoid, n = 7): 0.65 ± 0.09
- mean P o ± SEM in unmodified periods ([1]; holding potential +40 mV, 500 nM ryanoid, n = 7): 0.69 ± 0.09
- mean P o ± SEM in unmodified periods ([1]; holding potential +60 mV, 500 nM ryanoid, n = 7): 0.45 ± 0.06
- mean P o ± SEM in unmodified periods ([1]; holding potential −20 mV, 500 nM ryanoid, n = 6): 0.62 ± 0.15
- mean fractional conductance ± SEM ([1]; holding potential −20 mV, n = 10): 0.437 ± 0.005
- mean P o ± SEM in unmodified periods ([1]; holding potential −40 mV, 500 nM ryanoid, n = 5): 0.73 ± 0.13
- mean fractional conductance ± SEM ([1]; holding potential −40 mV, n = 6): 0.442 ± 0.002
- mean P o ± SEM in unmodified periods ([1]; holding potential −60 mV, 500 nM ryanoid, n = 5): 0.78 ± 0.17
- fractional conductance ([1]; modified conductance as proportion of unmodified conductance (813 pS)): 0.44
- Kd ([1]; read-out: apparent K d derived from the rate constants, +40 mV): 111 nM
- z off ([1]; slope of ln(K off) vs holding potential, 500 nM cytosolic): 0.87
- z on ([1]; slope of ln(K on) vs holding potential, 500 nM cytosolic): 1.11

Compound: CC(C)[C@@]1(O)[C@@H](O)[C@@]2(O)[C@@]3(C)C[C@]4(O)O[C@@]5([C@H](O)[C@@H](C)CC[C@]35O)[C@@]2(O)[C@]14C [ryanodol]
- voltage dependence of channel modification ([2]; +60 vs −60 mV): more likely to occur and are longer lasting at a holding potential of +60 than −60 mV
- amplitude of reduced conductance state, of the normal unmodified conductance [2]: ~70%
